According to ChEMBL document CHEMBL2390924, “Further studies on bis-charged tetraazacyclophanes as potent inhibitors of small conductance Ca(2+)-activated K+ channels” (Eur J Med Chem, 2013):

Experiments:
[1] = molecular target: Small conductance calcium-activated potassium channel protein 3 (Rattus norvegicus) (UniProt P70605); experiment: Inhibition of KCa2.3 in Sprague-Dawley rat superior cervical ganglion neurons assessed as inhibition of afterhyperpolarization by electrophysiological assay relative to UCL1848
Method in brief: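 AHP recorded from rat sympathetic ganglion neurons. The equi-effective molar ratio is the test-compound concentration giving 50% AHP inhibition divided by the UCL 1848 concentration giving 50% inhibition, both measured in the same experiment. Each compound was tested on 3–5 neurons.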
Target sequence in this assay (P70605 whole entry): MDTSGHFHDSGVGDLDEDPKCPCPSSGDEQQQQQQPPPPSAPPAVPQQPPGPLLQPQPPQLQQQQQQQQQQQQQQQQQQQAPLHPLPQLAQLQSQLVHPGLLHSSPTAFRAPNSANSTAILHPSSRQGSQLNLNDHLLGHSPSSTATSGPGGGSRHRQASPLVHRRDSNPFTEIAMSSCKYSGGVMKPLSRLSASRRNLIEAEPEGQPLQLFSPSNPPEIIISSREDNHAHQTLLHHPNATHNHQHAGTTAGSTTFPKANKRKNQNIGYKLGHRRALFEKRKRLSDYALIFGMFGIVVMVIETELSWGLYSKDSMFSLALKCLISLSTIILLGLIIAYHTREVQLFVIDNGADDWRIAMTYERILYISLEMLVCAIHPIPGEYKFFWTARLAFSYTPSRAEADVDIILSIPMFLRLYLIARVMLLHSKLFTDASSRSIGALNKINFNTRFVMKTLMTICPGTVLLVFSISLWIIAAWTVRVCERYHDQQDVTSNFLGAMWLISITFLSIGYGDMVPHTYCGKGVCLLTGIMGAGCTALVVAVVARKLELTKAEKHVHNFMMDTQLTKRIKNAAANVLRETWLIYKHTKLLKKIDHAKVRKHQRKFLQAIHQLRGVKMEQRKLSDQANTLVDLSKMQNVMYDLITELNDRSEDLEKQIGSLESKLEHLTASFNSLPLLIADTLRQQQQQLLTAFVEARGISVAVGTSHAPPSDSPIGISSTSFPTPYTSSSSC

[2] = molecular target: Small conductance calcium-activated potassium channel protein 3 (Rattus norvegicus, UniProt P70605); experiment: Inhibition of KCa2.3 in Sprague-Dawley rat superior cervical ganglion neurons assessed as inhibition of afterhyperpolarization by electrophysiological assay
Chain of Small conductance calcium-activated potassium channel protein 3 (P70605 whole entry): as above
Method in brief: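 Afterhyperpolarization (AHP) recorded from rat sympathetic ganglion neurons. The reported value is the concentration giving a 50% reduction in AHP amplitude.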

[3] = molecular target: Small conductance calcium-activated potassium channel protein 3 (Rattus norvegicus) (UniProt P70605); experiment: Inhibition of KCa2.3 in rat superior cervical ganglion neurons
Target sequence in this assay (P70605 whole entry, looked up): as the sequence (P70605 whole entry) above

[4] = molecular target: Small conductance calcium-activated potassium channel protein 3 (Rattus norvegicus) (UniProt P70605); experiment: Inhibition of KCa2.3 in Sprague-Dawley rat superior cervical ganglion neurons assessed as inhibition of afterhyperpolarization by electrophysiological assay relative to dequalinium
Method in brief: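 AHP recorded from rat sympathetic ganglion neurons. The equi-effective molar ratio is the concentration giving 50% AHP inhibition relative to that of dequalinium, used as the comparator instead of UCL 1848.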
Target sequence in this assay (P70605 whole entry): as above

SMILES | EMR [1] | IC50 [2] [nM] | IC50 [3] [nM] | EMR [4]
c1ccc2c(c1)c1cc[n+]2CCSCC[n+]2ccc(c3ccccc32)NCCOCCN1 | 11 | 37 |  | 
c1ccc2c(c1)c1cc[n+]2CCCCC[n+]2ccc(c3ccccc32)NCCSCCN1 | 5.3 | 18 |  | 
C1#CCNc2cc[n+](c3ccccc23)CCCCC[n+]2ccc(c3ccccc32)NC1 | 5.6 | 14 |  | 
c1ccc2c(c1)c1cc[n+]2CCSCC[n+]2ccc(c3ccccc32)NCCSCCN1 | 12 | 42 |  | 
Clc1cc(Cl)c2c3cc[n+](c2c1)CCCCC[n+]1ccc(c2c(Cl)cc(Cl)cc21)NCCCCCN3 | 8.6 | 21 |  | 
c1ccc2c(c1)c1cc[n+]2CCCCC[n+]2ccc(c3ccccc32)NCCC2(CCN1)OCCO2 | 60 | 214 |  | 
FC(F)(F)c1ccc2c(c1)c1cc[n+]2CCCCC[n+]2ccc(c3cc(C(F)(F)F)ccc32)NCCCCCN1 | 1.1 | 4 |  | 
Nc1ccc2c(c1)c1cc[n+]2Cc2cccc(c2)C[n+]2ccc(c3cc(N)ccc32)NCc2ccc(cc2)CN1 | 1.7 | 3.7 |  | 
Nc1ccc2c(c1)c1cc[n+]2CCCCC[n+]2ccc(c3cc(N)ccc32)NCCCCCN1 | 1.04 | 2.3 |  | 
c1ccc2c(c1)c1cc[n+]2CCCCC[n+]2ccc(c3ccccc32)SCCCCCS1 | 25 | 124 |  | 
c1ccc2c(c1)c1cc[n+]2CCCCC[n+]2ccc(c3ccccc32)NCCCCCN1 |  | 2.7 |  | 
c1cc2cc(c1)C[n+]1ccc(c3ccccc31)NCc1ccc(cc1)CNc1cc[n+](c3ccccc13)C2 | 1.44 | 4.1 |  | 
FC(F)(F)c1ccc2c3cc[n+](c2c1)CCCCC[n+]1ccc(c2ccc(C(F)(F)F)cc21)NCCCCCN3 | 1.6 | 8.1 |  | 
c1ccc2c(c1)c1cc[n+]2CCCCC[n+]2ccc(c3ccccc32)NCC2CCC(CC2)CN1 | 54 | 114 |  | 
Clc1ccc2c(c1)c1cc[n+]2CCCCC[n+]2ccc(c3cc(Cl)ccc32)NCCCCCN1 | 1.1 | 3 |  | 
OC1CCNc2cc[n+](c3ccccc23)CCCCC[n+]2ccc(c3ccccc32)NCC1 | 0.91 | 3.2 |  | 
Oc1c2cc(I)cc1CNc1cc[n+](c3ccccc13)CCCCC[n+]1ccc(c3ccccc31)NC2 | 136 | 348 |  | 
O=[N+]([O-])c1ccc2c(c1)c1cc[n+]2Cc2cccc(c2)C[n+]2ccc(c3cc([N+](=O)[O-])ccc32)NCc2ccc(cc2)CN1 | 2.6 | 5.1 |  | 
FC1(F)CNc2cc[n+](c3ccccc23)CCCCC[n+]2ccc(c3ccccc32)NCC(F)(F)C1(F)F | 13.5 | 33 |  | 
c1ccc2c(c1)c1cc[n+]2CCCCC[n+]2ccc(c3ccccc32)NCc2ccc(cc2)CN1 |  |  | 60 | 

SMILES | EMR [1] | IC50 [2] [nM] | IC50 [3] [nM] | EMR [4]
c1ccc2c(c1)c1cc[n+]2CCOCC[n+]2ccc(c3ccccc32)NCCOCCN1 | 5.1 | 17 |  | 
c1ccc2c(c1)c1cc[n+]2CCOCC[n+]2ccc(c3ccccc32)NCCSCCN1 | 17 | 58 |  | 
FC(F)(F)c1ccc2c(c1)c1cc[n+]2Cc2cccc(c2)C[n+]2ccc(c3cc(C(F)(F)F)ccc32)NCc2ccc(cc2)CN1 | 11 | 27 |  | 
CC1CCNc2cc[n+](c3ccccc23)CCCCC[n+]2ccc(c3ccccc32)NCC1 | 2.6 | 5.9 |  | 
Clc1cc(Cl)c2c3cc[n+](c2c1)Cc1cccc(c1)C[n+]1ccc(c2c(Cl)cc(Cl)cc21)NCc1ccc(cc1)CN3 | 10 | 24 |  | 
Cc1ccc2c(c1)c1cc[n+]2CCCCC[n+]2ccc(c3cc(C)ccc32)NCCCCCN1 | 2 | 3.8 |  | 
Clc1ccc2c(c1)c1cc[n+]2Cc2cccc(c2)C[n+]2ccc(c3cc(Cl)ccc32)NCc2ccc(cc2)CN1 | 8 | 21 |  | 
Oc1ccc2c(c1)c1cc[n+]2CCCCC[n+]2ccc(c3cc(O)ccc32)NCCCCCN1 | 1.8 | 3.9 |  | 
COc1ccc2c3cc[n+](c2c1)CCCCC[n+]1ccc(c2ccc(OC)cc21)NCCCCCN3 | 1.1 | 3 |  | 
c1ccc2c(c1)c1cc[n+]2CCOCC[n+]2ccc(c3ccccc32)NCCCCCN1 | 1.4 | 4.8 |  | 
c1ccc2c(c1)c1cc[n+]2CCSCC[n+]2ccc(c3ccccc32)NCCCCCN1 | 1.2 | 4.1 |  | 
c1cc2cc(c1)CNc1cc[n+](c3ccccc13)CCCCC[n+]1ccc(c3ccccc31)NC2 [listing 1 of 3 here] |  | 33 |  | 
Cc1ccc2c(c1)c1cc[n+]2Cc2cccc(c2)C[n+]2ccc(c3cc(C)ccc32)NCc2ccc(cc2)CN1 | 7.6 | 19 |  | 
COc1ccc2c(c1)c1cc[n+]2Cc2cccc(c2)C[n+]2ccc(c3cc(OC)ccc32)NCc2ccc(cc2)CN1 | 7.4 | 15 |  | 
O=[N+]([O-])c1ccc2c(c1)c1cc[n+]2CCCCC[n+]2ccc(c3cc([N+](=O)[O-])ccc32)NCCCCCN1 | 2.1 | 4.1 |  | 
Fc1ccc2c(c1)c1cc[n+]2CCCCC[n+]2ccc(c3cc(F)ccc32)NCCCCCN1 | 2.1 | 4.1 |  | 
C1=C\CNc2cc[n+](c3ccccc23)CCCCC[n+]2ccc(c3ccccc32)NC/1 | 6.1 | 13 |  | 
CC1CCNc2cc[n+](c3ccccc23)CCC(C)CC[n+]2ccc(c3ccccc32)NCC1 (configuration not stated) | 2.3 | 5.2 |  | 
c1cc2cc(c1)CNc1cc[n+](c3ccccc13)CCCCC[n+]1ccc(c3ccccc31)NC2 [listing 2 of 3 here] |  |  | 31 | 
COc1c2cccc1CNc1cc[n+](c3ccccc13)CCCCC[n+]1ccc(c3ccccc31)NC2 | 38 | 97 |  | 

SMILES | EMR [1] | IC50 [2] [nM] | IC50 [3] [nM] | EMR [4]
c1cc2cc(c1)CNc1cc[n+](c3ccccc13)CCCCC[n+]1ccc(c3ccccc31)NC2 [listing 3 of 3 here] | 12 |  |  | 
CC1CC[n+]2ccc(c3ccccc32)NCCCCCNc2cc[n+](c3ccccc23)CC1 | 1.7 | 3.8 |  | 
FC(F)(F)c1ccc2c3cc[n+](c2c1)Cc1cccc(c1)C[n+]1ccc(c2ccc(C(F)(F)F)cc21)NCc1ccc(cc1)CN3 | 31 | 76 |  | 
COc1ccc2c3cc[n+](c2c1)Cc1cccc(c1)C[n+]1ccc(c2ccc(OC)cc21)NCc1ccc(cc1)CN3 | 4.1 | 9.8 |  | 
O=C1CCNc2cc[n+](c3ccccc23)CCCCC[n+]2ccc(c3ccccc32)NCC1 | 3.6 | 12 |  | 
Clc1ccc2c3cc[n+](c2c1)Cc1cccc(c1)C[n+]1ccc(c2ccc(Cl)cc21)NCc1ccc(cc1)CN3 | 7.3 | 19 |  | 
c1ccc(CN2CCCCCN(Cc3ccccc3)c3cc[n+](c4ccccc34)CCCCC[n+]3ccc2c2ccccc23)cc1 | 25 | 123 |  | 
Oc1c2cccc1CNc1cc[n+](c3ccccc13)CCCCC[n+]1ccc(c3ccccc31)NC2 | 153 | 394 |  | 
c1ccc2c(c1)c1cc[n+]2CCCCC[n+]2ccc(c3ccccc32)NCCOCCN1 | 5 | 17 |  | 
COc1ccc2c(c1)c1cc[n+]2CCCCC[n+]2ccc(c3cc(OC)ccc32)NCCCCCN1 | 3.1 | 6.8 |  | 
CN1CCCCCN(C)c2cc[n+](c3ccccc23)CCCCC[n+]2ccc1c1ccccc12 | 47 | 124 |  | 0.14
c1cc2cc(c1)C[n+]1ccc(c3ccccc31)NCC1CCC(CC1)CNc1cc[n+](c3ccccc13)C2 | 0.81 | 1.7 |  | 
c1ccc2c(c1)c1cc[n+]2CCC2(CC[n+]3ccc(c4ccccc43)NCCC3(CCN1)OCCO3)OCCO2 | 83 | 300 |  | 
c1ccc2c(c1)c1cc[n+]2Cc2ccc(cc2)C[n+]2ccc(c3ccccc32)NCCCCCN1 | 1.8 | 4.4 |  | 
Fc1ccc2c(c1)c1cc[n+]2Cc2cccc(c2)C[n+]2ccc(c3cc(F)ccc32)NCc2ccc(cc2)CN1 | 6.9 | 17 |  | 
Clc1ccc2c3cc[n+](c2c1)CCCCC[n+]1ccc(c2ccc(Cl)cc21)NCCCCCN3 | 0.53 | 2.6 |  | 
FC(F)(F)Oc1ccc2c(c1)c1cc[n+]2Cc2cccc(c2)C[n+]2ccc(c3cc(OC(F)(F)F)ccc32)NCc2ccc(cc2)CN1 | 5.9 | 15 |  | 
C1=C\C[n+]2ccc(c3ccccc32)NCCCCCNc2cc[n+](c3ccccc23)C/1 | 19 | 42 |  | 
